The list is not random: actives were taken first. Their share in the collection is about 3.1%.
Cneo AK release = Cryptococcus neoformans cell lysis inducers, primary screen, AK release luminescence, single concentration; C. neoformans lysis, adenylate kinase release luminescence, 4 h; normalised: neutral wells 0, clomiphene wells 100; lysis activity, % at 15 µM; 0.2% of 360,000 active; AID 651654, 2012;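 active = mean lysis activity across replicates of at least 80%, whatever share of replicates individually reach that level; inactive = mean lysis activity below 80%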
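Material – log-phase Cryptococcus neoformans yeast cells · Input – 5 × 10^6 yeast cells/mL · Medium – fresh YPD growth medium · Doses – single compound concentration per well · Timing – static 4 h at 37 °C with compound, 1 h detection · Detection – adenylate kinase release luminescence · Read-out – signal increase indicating cell lysis · Control set – Clomiphene as positive lysis control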
F508del corr = F508del CFTR correction, initial screen, CFBE line, single point. CFBE cells, YFP halide quenching; stimulated with forskolin plus potentiator P3; % fluorescence drop versus neutral controls. 0.36% of 350,000 active. activity (quench increase), % at 7.58 µM;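 active = mean added fluorescence quench of at least 8% versus neutral control, with both replicates also reaching 8%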;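 also: cells transiently co-express mutant CFTR-F508del with the halide-sensitive YFP; corrector assay measuring rescue of mutant channel to the surface after 24 h compound exposure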
miR-122 sensor = miR-122 Renilla sensor signal increase in Huh7, primary screen, miR-122 inhibitor project, cell-based, single point, plate reader; Huh7 miR-122 Renilla luciferase sensor, 48 h; neutral wells = 0, positive control = 100; activation (reporter increase), % at 12.5 µM; 0.3% of 340,000 active; AID 602342, 2012;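 active = mean replicate activation score at least 90 and every replicate individually at or above 90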;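 also: higher luciferase means less miR-122 activity so hits act as miR-122 inhibitors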
HIV Env fusion = inhibitors of HIV-1 Env-driven cell-cell fusion, primary screen, HeLa-JRFL effector, CEM21 target cells, luciferase; inhibition, % at 12.3 µM; 1.1% of 360,000 active; AID 651610, 2012;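 active = mean replicate inhibition score of at least 50 and every replicate individually at or above 50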;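 also: 0% = plate neutral controls and 100% = maraviroc near 300 nM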
Ecoli rRNA inh = reduced GFP signal of wild-type E. coli, primary screen, bacterial rRNA inhibitor project, GFP/RFP fluorescence, OD600, single point | E. coli WT GFP vs humanized-ribosome RFP mutants, 24 h; stronger effect = lower value; DMSO median 0, no signal -100 | GFP signal change (wild-type ribosome), % (concentration not given with the values) | 1.6% of 350,000 active;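 active = significant combined selectivity score with lowered wild-type GFP, culture density cut under 30%, mutant RFP and density less affected; inactive = any of these conditions unmet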
GSIS activator = GLuc luminescence reporter in INS-1E cells, primary screen for activators of glucose-dependent secretion of insulin. INS-1E GLuc reporter insulin secretion, 2-3 h. activation, % at 16.6 µM. 0.61% of 370,000 active. AID 743287, 2014;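 active = lowest replicate activation of at least 40%, so every replicate reaches that level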;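 also: 0% = median of neutral control wells and 100% = median of IBMX positive control wells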
Starred values were filed as active, the others as inactive; [ ] = remark or other dose.

CCC(=O)N1CCCc2cc(S(=O)(=O)N3CCN(c4ccccc4F)CC3)ccc21 was read as Cneo AK release -0.9, F508del corr 2.1, HIV Env fusion 40.9*, Ecoli rRNA inh -1.5 and GSIS activator -23.3.
`CC[C@]12c3[nH]c4ccc(Cl)cc4c3CCN1C(=O)[C@@H](CC(=O)NCC13CC4CC(CC(C4)C1)C3)C[C@@H]2C(=O)N1CCN(C(=O)C2CC2)CC1` gave Cneo AK release 0.0, F508del corr -2.4, miR-122 sensor -11.0, HIV Env fusion 57.7*, Ecoli rRNA inh 10.8 and GSIS activator -20.6.
CCC(=O)N[C@@H]1C=C[C@H](CC(=O)NCC2CC2)O[C@@H]1CO was read as F508del corr 3.5, Ecoli rRNA inh 2.5 and GSIS activator 9.4.
Screening Cc1ccc(-c2nc3ccc(NS(=O)(=O)c4ccccc4)cc3[nH]2)o1 returned Cneo AK release -1.6, F508del corr -1.5, miR-122 sensor 1.7, Ecoli rRNA inh -31.9* and GSIS activator -21.5.
O=C1[C@H]2[C@@H](c3ccc(F)cc3)N3C(=O)N(c4cccc(F)c4)C(=O)[C@@]3(Cc3ccccc3)[C@H]2C(=O)N1C1CCCCC1 was read as Cneo AK release 1.5, F508del corr -2.9, miR-122 sensor -2.6, HIV Env fusion 95.0*, Ecoli rRNA inh 20.1 and GSIS activator 2.4.
O=C(C[C@H]1C[C@@H]2c3cc(NC(=O)NC4CCCCC4)ccc3O[C@@H]2[C@H](CO)O1)NCc1ccccn1 was read as Cneo AK release 1.7, F508del corr 1.2, miR-122 sensor 3.3[16.7 µM], HIV Env fusion -10.8[16.7 µM], Ecoli rRNA inh -0.6 and GSIS activator -0.4.
`CN(C)c1cccc(C(=O)NNC(=S)NC2CC3CCC2C3)c1` (centres undefined) gave Cneo AK release 4.4, F508del corr -0.5, miR-122 sensor 4.9, HIV Env fusion -7.4, Ecoli rRNA inh -24.3* and GSIS activator -7.4.
Screening CC(C)NC(=O)Nc1ccc2c(c1)C(=O)N([C@@H](C)CO)C[C@@H](C)[C@@H](CN(C)Cc1ccc(-c3ccccc3)cc1)O2 returned Cneo AK release 5.8, F508del corr -2.3, miR-122 sensor -1.1[16.7 µM], HIV Env fusion 24.9[16.7 µM], Ecoli rRNA inh -20.9 and GSIS activator -24.7.
Screening Cc1cc(CNC(=S)Nc2ccc(Br)cc2Cl)nn1C returned F508del corr -0.7, HIV Env fusion 5.4, Ecoli rRNA inh -46.8* and GSIS activator 3.8.
`Cc1ccc(NC(=O)c2c(-c3ccccc3Cl)noc2C)nc1` gave F508del corr -0.6, HIV Env fusion 10.2, Ecoli rRNA inh 21.6 and GSIS activator 30.1.
C[C@H](CO)N1C[C@H](C)[C@H](CN(C)S(=O)(=O)c2ccc(F)cc2)OCCCC[C@H](C)Oc2ccc(NC(=O)Nc3ccc(F)cc3)cc2C1=O was read as Cneo AK release 1.1, F508del corr -2.0, miR-122 sensor -10.0[16.7 µM], HIV Env fusion -53.1[16.7 µM], Ecoli rRNA inh 2.4 and GSIS activator -32.1.
CCOC(=O)c1cc(-c2ccc3c(c2)OCCO3)n[nH]1 was read as F508del corr 2.2, HIV Env fusion -70.3, Ecoli rRNA inh -32.3* and GSIS activator -9.3.
NCC[C@H]1CC[C@H](NS(=O)(=O)Cc2ccccc2)[C@@H](CO)O1 was read as Cneo AK release 52.1, F508del corr 0.4, miR-122 sensor 1.1[16.7 µM], HIV Env fusion 8.3[16.7 µM], Ecoli rRNA inh -0.4 and GSIS activator 12.9.
Screening CC(C)Cc1nn2c(=O)cc(COc3ccc(NC(=O)c4ccco4)cc3)nc2s1 returned Cneo AK release 2.8, F508del corr -2.7, miR-122 sensor 0.9, HIV Env fusion -2.8, Ecoli rRNA inh 2.2 and GSIS activator 46.8*.
`Cc1noc(NS(=O)(=O)c2ccc(N/C=C\C(=O)c3ccccc3)cc2)c1C` gave F508del corr 11.9*, HIV Env fusion -0.7, Ecoli rRNA inh -13.0 and GSIS activator 2.1.
`CCOc1ccccc1N1CCN(C(=O)CCCc2nc3ccccc3s2)CC1` gave HIV Env fusion 8.5, Ecoli rRNA inh -29.6* and GSIS activator -20.6.
Screening COc1ccc(-c2ccncc2)cc1OC returned Cneo AK release -0.6, F508del corr 4.3, HIV Env fusion -83.0, Ecoli rRNA inh -1.5 and GSIS activator 107.4*.
`COc1ccc(-c2cnc(N)nc2-c2ccc(OCc3ccccc3)cc2O)cc1` gave Cneo AK release 10.6, F508del corr 0.9, miR-122 sensor -5.1, HIV Env fusion 11.6, Ecoli rRNA inh 6.0 and GSIS activator 5.3.
Screening Cc1onc(-c2ccccc2)c1C(=O)Nc1ccc(N2CCOCC2)cc1 returned Cneo AK release -0.2, miR-122 sensor -7.7 and HIV Env fusion 1.1.
Screening CCC(=O)N1CC2(CCN(Cc3ccc(Cl)cc3)CC2)c2c(n(C)c3cc(OC)ccc23)[C@H]1CO returned F508del corr 13.5*, Ecoli rRNA inh -1.9 and GSIS activator -15.9.
COCCNC(=O)C[C@@H]1CC[C@H]2[C@@H](COC[C@@H](O)CN2Cc2cccc(-c3ccncc3)c2)O1 was read as Cneo AK release 0.0, F508del corr -1.5, miR-122 sensor -2.5[16.7 µM], HIV Env fusion 21.0[16.7 µM], Ecoli rRNA inh 8.2 and GSIS activator 17.7.
COc1cc(OC)c2c(-c3cccc(-c4ccc(O)cc4)c3)cc(=O)oc2c1 was read as Cneo AK release -4.9, F508del corr -0.5, miR-122 sensor 98.6*, HIV Env fusion -63.6, Ecoli rRNA inh -23.7* and GSIS activator 11.2.
Screening Cc1ccccc1-c1nc(S(=O)(=O)c2ccccc2)c(NCCN2CCOCC2)o1 returned Cneo AK release -17.1, F508del corr 0.6, miR-122 sensor 11.8, HIV Env fusion 59.1*, Ecoli rRNA inh -0.6 and GSIS activator -4.8.
CCOC(=O)N1CCC(N(CCOC)C(=O)Nc2ccc(Cl)cc2)CC1 was read as Cneo AK release 0.5, F508del corr 0.7, miR-122 sensor -8.8, Ecoli rRNA inh -16.2* and GSIS activator -39.3.
O=C(/C=C1\SC(=O)N(CC(=O)Nc2ccc(Cl)cc2)C1=O)Nc1ccc(F)cc1 was read as HIV Env fusion -2.7 and GSIS activator 5.8.
O=C(c1ccc(F)cc1)N1C[C@H]2[C@@H](c3ccccc31)[C@@H](CO)N2C(=O)c1ccc(F)cc1 was read as Cneo AK release 9.3, F508del corr -0.9, miR-122 sensor 364.1*[16.7 µM], Ecoli rRNA inh 3.4 and GSIS activator -1.0.
`COC(=O)C1=C(C)N(Cc2ccccc2C(F)(F)F)C(=NCc2cccc(C(F)(F)F)c2)NC1c1ccc(C(F)(F)F)cc1` (centres undefined) gave F508del corr 3.1, HIV Env fusion 26.4, Ecoli rRNA inh -18.4 and GSIS activator 102.5*.
